Tests used:
[1] = molecular target: T1, Fatty-acid amide hydrolase 1 (Rattus norvegicus, UniProt P97612); test: Inhibition of FAAH in rat brain microsomes assessed as reduction in enzyme-mediated 4-pyren-1-ylbutanoic acid release using N-(2-hydroxyethyl)-4-pyren-1-ylbutanamide as substrate incubated fro 60 mins by reversed phase HPLC method
T1 sequence (P97612 whole entry): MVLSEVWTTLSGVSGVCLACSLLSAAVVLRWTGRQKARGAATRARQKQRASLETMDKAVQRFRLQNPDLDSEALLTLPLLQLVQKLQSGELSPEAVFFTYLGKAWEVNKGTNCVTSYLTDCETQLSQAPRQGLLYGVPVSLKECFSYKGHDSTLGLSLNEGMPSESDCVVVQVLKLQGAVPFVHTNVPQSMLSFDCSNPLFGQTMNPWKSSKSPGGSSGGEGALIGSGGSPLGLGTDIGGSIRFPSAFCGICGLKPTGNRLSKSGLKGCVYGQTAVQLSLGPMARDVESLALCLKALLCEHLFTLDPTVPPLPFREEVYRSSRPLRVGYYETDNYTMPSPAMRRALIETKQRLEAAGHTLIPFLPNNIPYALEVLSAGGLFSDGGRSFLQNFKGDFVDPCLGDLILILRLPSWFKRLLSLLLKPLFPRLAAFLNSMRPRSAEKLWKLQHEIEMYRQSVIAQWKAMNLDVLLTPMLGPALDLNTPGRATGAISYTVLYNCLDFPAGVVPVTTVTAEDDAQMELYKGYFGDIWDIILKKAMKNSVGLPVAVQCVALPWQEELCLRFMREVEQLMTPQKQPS
How it was run: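 Rat brain microsomes as enzyme source; fluorogenic substrate N-(2-hydroxyethyl)-4-pyren-1-ylbutanamide, with Triton X-100 in the incubation buffer to solubilize substrate and stabilize the membrane-bound enzyme. Incubation 60 min. Released 4-pyren-1-ylbutanoic acid quantified by reversed-phase HPLC with fluorescence detection, using 6-pyren-1-ylhexanoic acid as internal standard. Product is compared with and without inhibitor. IC50 is the mean of at least two independent determinations.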

[2] = Metabolic stability in rat liver S9 fractions assessed as parent compound remaining in presence of NADPH incubated fro 30 mins by HPLC and MS-detection based method; format: ADME, subcellular, S9 fraction; settings: read-out: Stability
How it was run: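 Compound incubated with rat liver S9 fraction plus cofactor NADPH for 30 min. Parent remaining measured by reversed-phase HPLC with MS detection and expressed as percent of parent. Mean ± SD of three independent determinations.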

[3] = Metabolic stability in porcine blood plasma assessed as parent compound remaining incubated fro 30 mins by HPLC and MS-detection based method; format: ADME, cell-free, Sus scrofa; settings: pig, read-out: Stability
How it was run: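 Porcine blood plasma incubation, 30 min. Remaining parent quantified by reversed-phase HPLC with MS detection and reported as percent remaining. Mean ± SD, n = 3 independent determinations.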

| Structure (SMILES) | IC50 [1] [nM] | remaining at 0.5 h [2] [%] | remaining at 0.5 h [3] [%] |
| --- | --- | --- | --- |
| O=C(Oc1ccccc1)N1CCN(CCn2ccc3ccc(F)cc32)CC1 | 180 | – | – |
| O=C(Oc1ccccc1)N1CCN(CCn2ccc3cnccc32)CC1 | 790 | – | – |
| COc1ccc2c(ccn2CCC2CCN(C(=O)Oc3ccccc3)CC2)c1 | 360 | – | – |
| O=C(Oc1ccccc1)N1CCC(CCn2ccc3ccc(F)cc32)CC1 | 46 | 82 | 93 |
| O=C(Oc1ccccc1)N1CCN(CCn2ccc3ccncc32)CC1 | 310 | – | – |
| O=C(Oc1ccccc1)N1CCN(CCn2ccc3cccnc32)CC1 | 200 | – | – |
| O=C(Oc1ccccc1)N1CCC(CCCn2ccc3ccccc32)CC1 | 570 | 80 | 93 |
| CN(CCCCCn1ccc2ccc(F)cc21)C(=O)Oc1ccccc1 | 1600 | 65 | 93 |
| O=C(Oc1ccccc1)N1CCC(CCCCn2ccc3ccccc32)CC1 | 180 | 78 | 87 |
| O=C(Oc1ccccc1)N1CCC(CCn2ccc3c(F)cccc32)CC1 | 110 | – | – |

More lines, now with the values ahead:

| IC50 [1] [nM] | remaining at 0.5 h [2] [%] | remaining at 0.5 h [3] [%] | Structure (SMILES) |
| --- | --- | --- | --- |
| 700 | – | – | Cc1ccc2c(ccn2CCC2CCN(C(=O)Oc3ccccc3)CC2)c1 |
| 410 | – | – | O=C(Oc1ccccc1)N1CCC(CCn2ccc3cc(Cl)ccc32)CC1 |
| 410 | – | – | O=C(Oc1ccccc1)N1CCC(CCn2c3ccccc3c3ccccc32)CC1 |
| 970 | – | – | N#Cc1ccc2c(ccn2CCC2CCN(C(=O)Oc3ccccc3)CC2)c1 |
| 130 | – | – | O=C(Oc1ccccc1)N1CCC(CCn2ccc3cc(F)ccc32)CC1 |
| 1700 | – | – | O=C(Oc1ccccc1)N1CCC(CCn2ccc3ncccc32)CC1 |
| 52 | – | – | O=C(Oc1ccccc1)N1CCC(CCn2ccc3cccc(F)c32)CC1 |
| 9800 | 63 | 93 | O=C(Oc1ccccc1)N1CCC(Cn2ccc3ccccc32)CC1 |
| 110 | 87 | 94 | O=C(Oc1ccccc1)N1CCC(CCn2ccc3ccccc32)CC1 |

Reference: ChEMBL document CHEMBL4138074, “(Indolylalkyl)piperidine carbamates as inhibitors of fatty acid amide hydrolase (FAAH)” (Medchemcomm, 2017)
